PLAP activator = PLAP enzyme activators, biochemical, luminescence, HTS; Alkaline phosphatase, placental type (Homo sapiens), P05187; purified PLAP enzyme, luminescent substrate read-out; stronger effect = higher value; activation fold at 20 µM; 96,000 compounds, 1.2% hits; AID 696, 2007; in the data active means activation fold above about 2
E coli WT exp = growth inhibitors of wild-type E. coli, primary screen, strain BW25113, expanded library, OD600; AID 710, 2007; growth inhibition, % at 100 µM; 98,000 compounds, 0.15% hits; OD600 absorbance;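 active means growth inhibition above about 50% at one test dose, limit read from the data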;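 further: growth measured after 20 h incubation at 37 °C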
HePTP inh = inhibitors of human HePTP phosphatase, primary screen, biochemical, absorbance, leukemia target | 110,000 compounds, 0.64% hits | AID 521, 2006 | inhibition, % at 20 µM | recombinant HePTP phosphatase activity, OD absorbance; in the data active means inhibition above about 50%
Target sequence (P35236 whole entry, looked up): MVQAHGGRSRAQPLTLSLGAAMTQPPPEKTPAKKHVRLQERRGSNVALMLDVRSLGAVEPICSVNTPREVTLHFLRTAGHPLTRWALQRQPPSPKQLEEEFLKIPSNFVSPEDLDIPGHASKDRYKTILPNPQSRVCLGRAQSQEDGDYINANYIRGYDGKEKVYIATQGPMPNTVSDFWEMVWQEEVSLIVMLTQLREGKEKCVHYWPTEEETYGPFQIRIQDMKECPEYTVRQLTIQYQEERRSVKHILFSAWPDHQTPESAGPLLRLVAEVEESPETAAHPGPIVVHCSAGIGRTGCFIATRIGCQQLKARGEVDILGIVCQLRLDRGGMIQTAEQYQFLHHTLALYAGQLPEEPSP
PostGolgi ctrl = growth inhibition of yeast control strain, primary screen, counter-screen for post-Golgi transport modulator project; inhibition, % at 10 µM; efflux-deficient yeast background strain, growth absorbance A615, 16 h; 98,000 compounds, 5% hits
PostGolgi yeast = phenotypic screen on post-Golgi transport, primary screen; post-Golgi transport phenotypic cell assay; inhibition, % at 10 µM; 98,000 compounds, 0.9% hits; AID 739, 2007;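 further: yeast cells grown in 1536-well plates; yeast grown about 18 h at 30C before absorbance read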
tolC growth inh = growth inhibitors of E. coli tolC mutant, primary screen, strain BW25113 ΔtolC::kan, 384-well. OD615. 65,000 compounds, 2.2% hits. growth inhibition, % at 10 µM (by protocol);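 active means growth inhibition at or above a cutoff equal to the mean over every tested compound plus 3 SD, cut at about 60% in these data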;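 further: growth measured after 20 h incubation at 37 °C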
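test system = E. coli BW25113 ΔtolC::kan bacteria | medium = LB with kanamycin 50 µg/mL | signal = OD at 615 nm | schedule = 37 °C, 20 h exposure | evaluation = % inhibition of E. coli growth | compound dosing = one dose of 10 µM final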
Large screens that a line does not name were inactive. Only some compounds are listed: those with a hit (about 5.4% of all), similar ones and a draw of the others. Unless noted, no stated cut-off is given here; in the data, active means inhibition above about 30%; inactive means the rest.

Cc1nn(Cc2ccccc2)c(N)c1-c1ccccc1	PostGolgi yeast 34.3
COc1c(Cl)cc(C(=O)Nc2ccc(-c3nc4ccccc4o3)c(O)c2)cc1Cl	none (no result: PLAP activator, E coli WT exp, PostGolgi ctrl, PostGolgi yeast, tolC growth inh)
CC(CCCC(C)(C)O)CC1OCCO1 (stereo not given)	none (no result: PLAP activator, E coli WT exp, PostGolgi ctrl, PostGolgi yeast, tolC growth inh)
O=C(O)COc1ccccc1C=C1C(=O)NC(=O)N(c2ccccc2F)C1=O	none (no result: PLAP activator, E coli WT exp, PostGolgi ctrl, PostGolgi yeast, tolC growth inh)
Cc1ccccc1-c1nnc(SCc2ccccc2F)o1	tolC growth inh 64.1
Cc1ccc(-c2nc(SCC(N)=O)c(C#N)c3c2CCCC3)cc1	PostGolgi ctrl 43.6 (no result: HePTP inh, tolC growth inh)
O=C(COc1ccc(-c2ccccc2)cc1)N1CCN(C(=O)c2cccnc2)CC1	none
CC1CCCC(C)N1C(=O)c1ccc(I)cc1 (stereo not given)	none (no result: PLAP activator, E coli WT exp, PostGolgi ctrl, PostGolgi yeast, tolC growth inh)
CC(C)(C)Nc1nc(NC(C)(C)C)nc(-n2ccnc2)n1	PostGolgi ctrl 33.0
COc1ccccc1N1CCN(Cc2nc(N)nc(Nc3ccc(C)c(Cl)c3)n2)CC1	tolC growth inh 69.0
CC(=O)Nc1ccc(N2C(=O)C3=C(C2=O)C2C=CC3C2)cc1	none (no result: PLAP activator, E coli WT exp, PostGolgi ctrl, PostGolgi yeast, tolC growth inh)
Cc1cccc(S(=O)(=O)Nc2cccc(-c3cn4ccsc4n3)c2)c1	PostGolgi ctrl 46.1
CC1CCN(C(=O)c2ccc(COc3ccccc3Cl)o2)CC1	tolC growth inh 87
O=C(NCCN1CCN(Cc2ccccc2Cl)CC1)C(=O)Nc1ccc(F)cc1	none (no result: PLAP activator, E coli WT exp, PostGolgi ctrl, PostGolgi yeast, tolC growth inh)
COc1ccc(OC)c(C2NC(=S)NC(C)=C2C(=O)Nc2ccc(Cl)cc2)c1 (stereo not given)	none (no result: PLAP activator, E coli WT exp, PostGolgi ctrl, PostGolgi yeast, tolC growth inh)
CCn1c(SCC(=O)Nc2nc(-c3ccccc3)cs2)nnc1-c1ccccc1	PLAP activator 2, PostGolgi ctrl 58
COc1ccc2c(c1OC)C(=O)N1N=C(c3ccc(I)cc3)CC21 (stereo not given)	none (no result: PLAP activator, E coli WT exp, PostGolgi ctrl, PostGolgi yeast, tolC growth inh)
O=C1c2cccc3c(O)ccc(c23)C(=O)N1Cc1ccccc1	PostGolgi yeast 30.4 (no result: HePTP inh, tolC growth inh)
CCCC(=O)Nc1nc2ccc(NC(=O)c3ccc(Br)o3)cc2s1	PostGolgi ctrl 41
CC1=C/C(=N\OS(=O)(=O)c2ccccc2)C(C)=CC1=O	PostGolgi ctrl 48.5, PostGolgi yeast 35.6 (no result: HePTP inh, tolC growth inh)
CCN(CC)C(=O)CN1C(=O)C2(OCC(C)(c3ccccc3)CO2)c2ccccc21 (stereo not given)	PostGolgi ctrl 31.2
Cc1cc(C)c(S(=O)(=O)Nc2ccc(OCC(=O)O)cc2)c(C)c1	PostGolgi ctrl 41
O=C1NC(=O)N(c2ccc(Cl)cc2)C(=O)/C1=C/c1ccc(-c2ccc(Cl)cc2[N+](=O)[O-])o1	none (no result: PLAP activator, E coli WT exp, PostGolgi ctrl, PostGolgi yeast, tolC growth inh)
CN(C)CCNC(=O)COc1ccc2ccccc2c1	none (no result: PLAP activator, E coli WT exp, PostGolgi ctrl, PostGolgi yeast, tolC growth inh)
COc1ccc(NS(=O)(=O)c2c(C)cc(C)cc2C)cc1	none (no result: tolC growth inh)
Cc1nn(Cc2ccccc2)c(N)c1C#N	none
CC1(C)Cc2ccccc2-c2nc(NCCCO)n(-c3ccccc3)c(=O)c21	none
O=[N+]([O-])c1ccc(N/N=C/c2c[nH]c3ccccc23)cc1	PostGolgi ctrl 91, PostGolgi yeast 99 (no result: HePTP inh, tolC growth inh)
COCCN(Cc1cc2cccc(C)c2[nH]c1=O)C(=O)c1ccccc1	PostGolgi ctrl 34.5
O=c1cc(NCc2ccco2)[nH]c(=O)n1-c1ccc(Br)cc1	PostGolgi ctrl 36.8 (no result: PLAP activator)
CC(=O)NCCn1c(SCc2ccccc2F)nc2ccccc2c1=O	none
Cc1ccc(S(=O)(=O)Nc2cccc(-c3cn4ccsc4n3)c2)cc1	PostGolgi ctrl 45.6, tolC growth inh 82.9
O=C(Nc1cccc(-c2nc3cc(Cl)ccc3o2)c1)c1ccc2c(c1)OCCO2	none (no result: PLAP activator, E coli WT exp, PostGolgi ctrl, PostGolgi yeast, tolC growth inh)
S=c1[nH]nc2c3c4c(sc3n3c(=S)[nH]nc3n12)CCC4	HePTP inh 101 (no result: PLAP activator, E coli WT exp, PostGolgi ctrl, PostGolgi yeast, tolC growth inh)
COC(=O)C1=C(C)NC2=C(C(=O)CC(c3ccccc3)C2)C1c1cccc([N+](=O)[O-])c1 (stereo not given)	none (no result: PLAP activator, E coli WT exp, PostGolgi ctrl, PostGolgi yeast, tolC growth inh)
O=C(NC=C(Cl)Cl)c1ccc(Cl)cc1	none (no result: PLAP activator, E coli WT exp, PostGolgi ctrl, PostGolgi yeast, tolC growth inh)
Cc1cc(C)n(-c2nc3ccccc3nc2N2CCCCCC2)n1	PostGolgi ctrl 38.9, tolC growth inh 74.0
O=c1c2c(nc3n1CCCCC3)-c1ccccc1CC21CCCC1	PostGolgi ctrl 46.2, tolC growth inh 90.6
Cc1ccc(S(=O)(=O)CC(=O)Nc2nc(-c3ccccc3)cs2)cc1	PostGolgi ctrl 63 (no result: HePTP inh, tolC growth inh)
CCN1C(=O)/C(=C\c2cc(Cl)ccc2OCCOc2cccc(OC)c2)SC1=S	none (no result: PLAP activator, E coli WT exp, PostGolgi ctrl, PostGolgi yeast, tolC growth inh)
O=C(N/N=C/c1cccc(O)c1)c1n[nH]c2c1CCC2	none (no result: PLAP activator, E coli WT exp, PostGolgi ctrl, PostGolgi yeast, tolC growth inh)
Cc1cc(C)n(-c2nc3ccccc3nc2N2CCCC2)n1	none (no result: HePTP inh, tolC growth inh)
CC(=O)NCCn1c(SCc2ccc(C)cc2)nc2ccccc2c1=O	PostGolgi ctrl 33.7 (no result: HePTP inh, tolC growth inh)
